Our source for the Activity values is ChEMBL document CHEMBL1255440, “An antimicrobial peptide that targets DNA repair intermediates in vitro inhibits Salmonella growth within murine macrophages” (Antimicrob Agents Chemother, 2010).

The experiment concerns Salmonella typhimurium. Description: Antibacterial activity against 1 MOI Salmonella enterica subsp. enterica serovar Typhimurium infected in mouse J774A1 cells assessed as reduction in bacterial growth at 2.5 times MIC. In kind it is functional, organism-based. The following applies: J774.A1. In outline:
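J774A.1 cells or thioglycolate-elicited BALB/c peritoneal macrophages seeded at 200,000/well, overnight 37°C 5% CO2; infected with GFP strain SDT1416, 1 h invasion, washed, 1 h in DMEM with 15 μg/ml gentamicin. Then fresh DMEM plus 15 μg/ml gentamicin with or without peptide (DMSO vehicle) for 24 h at 37°C; macrophages lysed with 1% Triton X-100, plated on LB agar for CFU.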

Active and inactive are the calls of the source. The rule behind the calls is not given here.

In the case of `N=C(N)NCCC[C@H](NC(=O)[C@H](CS)NC(=O)[C@H](Cc1ccc(O)cc1)NC(=O)[C@H](Cc1c[nH]c2ccccc12)NC(=O)[C@H](CCCNC(=N)N)NC(=O)[C@@H](N)Cc1c[nH]c2ccccc12)C(=O)O`, the result was Active.
